For assay [1], the system named is 3T3-L1. Description: In vitro fold stimulation of glucose transporter protein in 3T3-L1 adipocytes at a concentration of 10 uM. It counts as functional, Mus musculus. The procedure, abridged:
(§1)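 Differentiated 3T3-L1 adipocytes (days 7–11 after start of differentiation) exposed to compound in DMEM + 10% FBS, 0.1% DMSO final, medium renewed with fresh drug after 24 h, total 48 h. Triton X-100/EDTA/DTT extracts dot-blotted, probed with affinity-purified rabbit anti-GLUT1 (0.5 μg/mL) then 125I goat anti-rabbit IgG, gamma-counted; transporter quantified against basal-extract standard curve, fold over DMSO control.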

Assay [2] deals with 3T3-L1. Description: In vitro fold stimulation of glucose transporter protein in 3T3-L1 adipocytes at a concentration of 30 uM. It counts as functional, Mus musculus. Put shortly: as §1
Assay [3] in a line: In vitro stimulation of 2-Deoxyglucose uptake in L6 myocytes from rat skeletal myoblasts at a concentration of 10 uM. Type of assay: functional. The procedure, abridged: (§2)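 Rat L6 myoblasts grown 14 days in MEMalpha + 2% FBS to fuse into myocytes, then serum-depleted 5 h. Uptake of 0.1 mM [1-14C]2-deoxyglucose in Dulbecco's PBS (+Ca, Mg) for 10 min at room temperature, stopped by ice-cold saline washes. Cells dissolved in 0.1 M NaOH and scintillation counted. Reported relative to 1 µM insulin set at 1.0.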

The nature of assay [4]: In vitro stimulation of 2-Deoxyglucose uptake in L6 myocytes from rat skeletal myoblasts at a concentration of 3 uM. Type of assay: functional. The procedure, abridged: as §2
Assay [5] can be described thus: In vitro stimulation of 2-Deoxyglucose uptake in L6 myocytes from rat skeletal myoblasts at a concentration of 30 uM. It counts as functional. The procedure, abridged: as §2
For assay [6], the system named is Mus musculus. Description: In vivo percent glucose normalization in mice at a concentration of 25 mg/kg. It counts as functional. Put shortly: (§3)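 Six- to eight-week-old C57BL/6J-ob/ob mice, acclimated 1 week, bled retroorbitally before treatment. Oral gavage once daily for four days in 0.25% (w/v) methylcellulose in water, unadjusted pH. Bled again 24 h after the fourth dose. Plasma glucose read by hexokinase UV method. Expressed as % normalization: vehicle = 0%, ciglitazone 50 mg/kg = 100%.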

Assay [7] deals with Mus musculus. Description: Compound was evaluated for in vivo for % glucose normalization in mice at a concentration of 10 mg/kg. Type of assay: functional. The procedure, abridged:
as §3

Assay [8] relates to Mus musculus. Description: Compound was evaluated for in vivo for % glucose normalization in mice at a concentration of 5 mg/kg. Type of assay: functional. Put shortly:
as §3

Assay [9] deals with Mus musculus. Description: Compound was evaluated for in vivo for % glucose normalization in mice at a concentration of 2.5 mg/kg. Type of assay: functional. Put shortly: as §3

In ChEMBL document CHEMBL1125908, “Substituted dihydrobenzopyran and dihydrobenzofuran thiazolidine-2,4-diones as hypoglycemic agents” (1991) one finds GT fold stimulation, 2-DG uptake stimulation and Glucose normalisation data, which are given here for 22 compounds.

With `O=C1NC(=O)C(Cc2ccc3c(c2)CC(C2CCCCC2)O3)S1` (configuration not stated), the figures for the GT fold stimulation in the assay with 3T3-L1 [1] and in the assay with 3T3-L1 [2] were 1.25 and 1.42, respectively. For the same compound, the figures for the 2-DG uptake stimulation in [3], in assay [4] and in assay [5] were 1.85, 1.1 and 1.66, respectively. Besides, in the assay on Mus musculus [6], the Glucose normalisation was 23%.

For `O=C1NC(=O)C(Cc2ccc3c(c2)CC(CC2CCCCC2)O3)S1` (configuration not stated), the GT fold stimulation with 3T3-L1 [1] is 1.14; with 3T3-L1 [2] it was 1.41. Besides, the 2-DG uptake stimulation in [3] is on record as 1.39; in assay [4], 0.88; in [5], 1.71. Besides, the Glucose normalisation in the assay with Mus musculus [6] stood at 19%.

As for `CC1(C2Cc3cc(CC4SC(=O)NC4=O)ccc3O2)CCCCC1` (configuration not stated), the GT fold stimulation with 3T3-L1 [1] came out at 1.11; with 3T3-L1 [2], 1.22. The results for the Glucose normalisation in the assay on Mus musculus [7] and in the assay with Mus musculus [6] were 33% and 80%, respectively. The 2-DG uptake stimulation in assay [3] amounted to 0.93; in [4], 0.8; in assay [5], 1.67.

`O=C1NC(=O)C(Cc2ccc3c(c2)CC(c2ccccc2)O3)S1` (configuration not stated): the GT fold stimulation in the assay on 3T3-L1 [1] worked out at 1.14; with 3T3-L1 [2], 1.42. In addition, the Glucose normalisation in the assay on Mus musculus [7] came to 6%; in the assay with Mus musculus [6], 85%. For the same compound, the results for the 2-DG uptake stimulation in assay [3], in assay [4] and in [5] were 0.99, 0.76 and 1.3, respectively.

Consider `O=C1NC(=O)C(Cc2ccc3c(c2)CCC2(CCCCC2)O3)S1` (configuration not stated), for which the results for the GT fold stimulation with 3T3-L1 [1] and with 3T3-L1 [2] were 0.97 and 1.2, respectively. Moreover, the 2-DG uptake stimulation was 1.52 in assay [3], 0.97 in assay [4] and 1.22 in assay [5]. Moreover, the Glucose normalisation in the assay on Mus musculus [6] came to 35%.

Consider `O=C1NC(=O)C(Cc2ccc3c(c2)C(c2ccccc2)CO3)S1` (configuration not stated), for which the GT fold stimulation is listed as 1.13 in the assay on 3T3-L1 [1] and 1.19 in the assay with 3T3-L1 [2]. Besides, the 2-DG uptake stimulation in [3] turned out to be 1.24; in assay [4], 1.05; in assay [5] it was 1.42. This compound displayed a Glucose normalisation in the assay with Mus musculus [6] of 32%.

As for `COc1ccc(CC2CCc3cc(CC4SC(=O)NC4=O)ccc3O2)cc1` (configuration not stated), the figures for the GT fold stimulation with 3T3-L1 [1] and with 3T3-L1 [2] were 1.08 and 1.21, respectively. Also, the results for the Glucose normalisation in the assay with Mus musculus [7], in the assay on Mus musculus [8] and in the assay with Mus musculus [6] were 68%, 10% and 85%, respectively. The 2-DG uptake stimulation is 1.15 in assay [3], 0.92 in assay [4] and 0.69 in [5].

As for `O=C1NC(=O)C(Cc2ccc3c(c2)CCC(Cc2ccccn2)O3)S1` (configuration not stated), the figures for the GT fold stimulation with 3T3-L1 [1] and in the assay on 3T3-L1 [2] were 1.48 and 1.42, respectively. Moreover, the Glucose normalisation is reported as 49% in the assay on Mus musculus [7] and 74% with Mus musculus [6]. Further, the 2-DG uptake stimulation in assay [3] is on record as 0.96; in [4], 0.76; in assay [5], 0.96.

For `O=C1NC(=O)C(Cc2ccc3c(c2)CCC(c2ccccc2)O3)S1` (configuration not stated), the values for the GT fold stimulation with 3T3-L1 [1] and in the assay with 3T3-L1 [2] were 1.05 and 1.37, respectively. Further, the Glucose normalisation in the assay with Mus musculus [7] is recorded as 0%; in the assay on Mus musculus [6], 70%. The 2-DG uptake stimulation in [3] is 0.95; in assay [4], 0.78; in assay [5], 1.15.

For `CCC1(CC)CCc2cc(CC3SC(=O)NC3=O)ccc2O1` (configuration not stated), the GT fold stimulation was 1.08 in the assay on 3T3-L1 [1] and 1.21 in the assay on 3T3-L1 [2]. The figures for the 2-DG uptake stimulation in assay [3], in assay [4] and in assay [5] were 1.33, 1.01 and 1.38, respectively. In addition, the Glucose normalisation in the assay with Mus musculus [6] worked out at 24%.

Take `O=C1NC(=O)C(Cc2ccc3c(c2)CCC2(CCCC2)O3)S1` (configuration not stated): the GT fold stimulation in the assay with 3T3-L1 [1] came out at 0.95; in the assay on 3T3-L1 [2], 1.1. For the same compound, the Glucose normalisation was found to be 64% with Mus musculus [7], 0% with Mus musculus [9], 50% in the assay with Mus musculus [8] and 52% with Mus musculus [6]. Moreover, the results for the 2-DG uptake stimulation in [3], in assay [4] and in [5] were 1.06, 0.79 and 1.18, respectively.

In the case of `O=C1NC(=O)C(Cc2ccc3c(c2)CCC(Cc2ccc(OCc4ccccc4)cc2)O3)S1` (configuration not stated), the GT fold stimulation in the assay on 3T3-L1 [1] was 1.48; in the assay on 3T3-L1 [2] it was 1.59. In addition, the Glucose normalisation with Mus musculus [7] is on record as 100%; in the assay on Mus musculus [9], 19%; in the assay on Mus musculus [8], 73%; in the assay with Mus musculus [6], 95%. Further, the results for the 2-DG uptake stimulation in assay [3], in assay [4] and in assay [5] were 1.53, 1.42 and 1.34, respectively.

Consider `O=C1NC(=O)C(Cc2ccc3c(c2)CC[C@@H](Cc2ccccc2)O3)S1` (some centres not stated), for which the figures for the GT fold stimulation with 3T3-L1 [1] and in the assay on 3T3-L1 [2] were 1.13 and 1.17, respectively. Also, the Glucose normalisation in the assay on Mus musculus [7] was 47%; in the assay on Mus musculus [8] it was 41%; in the assay on Mus musculus [6], 73%. Also, the 2-DG uptake stimulation turned out to be 0.9 in [3], 0.77 in assay [4] and 1.23 in assay [5].

In the case of `O=C1NC(=O)C(Cc2ccc3c(c2)CC2(CCCCC2)O3)S1` (configuration not stated), the GT fold stimulation was found to be 1.15 in the assay with 3T3-L1 [1] and 1.36 with 3T3-L1 [2]. Further, the 2-DG uptake stimulation turned out to be 1.28 in assay [3], 0.85 in assay [4] and 1.62 in assay [5]. Moreover, the Glucose normalisation in the assay with Mus musculus [6] turned out to be 56%.

Take `O=C1NC(=O)C(Cc2ccc3c(c2)CCC(CC2CCCCC2)O3)S1` (configuration not stated): the GT fold stimulation with 3T3-L1 [1] stood at 1.02; in the assay on 3T3-L1 [2], 1.28. Further, the 2-DG uptake stimulation in assay [3] amounted to 1.55; in assay [4], 1.14; in assay [5], 0.68. In the assay on Mus musculus [6], this compound returned a Glucose normalisation of 7%.

Regarding `O=C1NC(=O)C(Cc2ccc3c(c2)CCC(Cc2ccccc2)(Cc2ccccc2)O3)S1` (configuration not stated), the GT fold stimulation in the assay on 3T3-L1 [1] is 1.03; in the assay on 3T3-L1 [2] it was 1.23. The 2-DG uptake stimulation in assay [3] was determined as 0.86; in [4] it was 0.73; in [5], 0.44. Further, the Glucose normalisation in the assay on Mus musculus [6] came out at 12%.

With `O=C1NC(=O)C(Cc2ccc3c(c2)C(Cc2ccccc2)CO3)S1` (configuration not stated), the GT fold stimulation stood at 1.09 with 3T3-L1 [1] and 1.31 with 3T3-L1 [2]. Besides, the figures for the 2-DG uptake stimulation in assay [3], in [4] and in assay [5] were 1.25, 0.85 and 1.4, respectively. In the assay with Mus musculus [6], this compound returned a Glucose normalisation of 0%.

For the compound `O=C1NC(=O)C(Cc2ccc3c(c2)CCC(Cc2ccc(O)cc2)O3)S1` (configuration not stated), the GT fold stimulation is given as 1.25 in the assay with 3T3-L1 [1] and 1.34 with 3T3-L1 [2]. Moreover, the Glucose normalisation with Mus musculus [7] amounted to 55%; in the assay with Mus musculus [6], 100%. For the same compound, the 2-DG uptake stimulation stood at 1.24 in assay [3], 1.04 in [4] and 1.03 in assay [5].

On to `O=C1NC(=O)C(Cc2ccc3c(c2)CCC2(CCCCCC2)O3)S1` (configuration not stated), for which the GT fold stimulation in the assay with 3T3-L1 [1] came out at 0.94; in the assay on 3T3-L1 [2], 1.12. Also, the 2-DG uptake stimulation in assay [3] is listed as 0.99; in assay [4], 1.32; in assay [5], 0.43. The compound also returned a Glucose normalisation in the assay on Mus musculus [6] of 0%.

In the case of `O=C1NC(=O)C(Cc2ccc3c(c2)CC2(CCCCC2)CO3)S1` (configuration not stated), the values for the GT fold stimulation in the assay on 3T3-L1 [1] and in the assay on 3T3-L1 [2] were 0.8 and 1.23, respectively. In addition, the results for the Glucose normalisation in the assay on Mus musculus [7] and in the assay on Mus musculus [6] were 6% and 68%, respectively. In addition, the 2-DG uptake stimulation in assay [3] is 1.27; in assay [4] it was 1.15; in [5], 1.38.

As to `O=C1NC(=O)C(Cc2ccc3c(c2)CCC(Cc2ccccc2)O3)S1` (configuration not stated), the values for the GT fold stimulation with 3T3-L1 [1] and with 3T3-L1 [2] were 1.14 and 1.48, respectively. Further, the Glucose normalisation is 70% in the assay on Mus musculus [7], 29% in the assay with Mus musculus [9], 48% with Mus musculus [8] and 91% with Mus musculus [6]. The figures for the 2-DG uptake stimulation in assay [3], in assay [4] and in assay [5] were 1.29, 0.91 and 1.14, respectively.

Consider `CC1(COc2ccc(CC3SC(=O)NC3=O)cc2)CCCCC1` (configuration not stated) [CIGLITAZONE], for which the results for the GT fold stimulation in the assay with 3T3-L1 [1] and in the assay on 3T3-L1 [2] were 1.49 and 1.51, respectively. In addition, the Glucose normalisation in the assay with Mus musculus [7] is 52%; in the assay with Mus musculus [6] it was 84%. Also, the 2-DG uptake stimulation in [3] was determined as 1.02; in assay [4], 0.82; in assay [5], 0.68.
